Reference: ChEMBL document CHEMBL1129264, “Mercaptoacyl dipeptides as orally active dual inhibitors of angiotensin-converting enzyme and neutral endopeptidase” (1996)
Each block holds one compound with its values, some of them ahead of it.

What was measured:
Assay type in all cases: organism-based
[1] = biological target: T1, Angiotensin-converting enzyme (Rattus norvegicus) (UniProt P47820); experiment: Compound was tested for plasma inhibition of Angiotensin I converting enzyme activity in the conscious rat. Expressed as Inhibition of AI pressor response at 2 hr at a dose of 12 mg/kg po; set-up: dose 12 mg/kg
T1 sequence (whole entry): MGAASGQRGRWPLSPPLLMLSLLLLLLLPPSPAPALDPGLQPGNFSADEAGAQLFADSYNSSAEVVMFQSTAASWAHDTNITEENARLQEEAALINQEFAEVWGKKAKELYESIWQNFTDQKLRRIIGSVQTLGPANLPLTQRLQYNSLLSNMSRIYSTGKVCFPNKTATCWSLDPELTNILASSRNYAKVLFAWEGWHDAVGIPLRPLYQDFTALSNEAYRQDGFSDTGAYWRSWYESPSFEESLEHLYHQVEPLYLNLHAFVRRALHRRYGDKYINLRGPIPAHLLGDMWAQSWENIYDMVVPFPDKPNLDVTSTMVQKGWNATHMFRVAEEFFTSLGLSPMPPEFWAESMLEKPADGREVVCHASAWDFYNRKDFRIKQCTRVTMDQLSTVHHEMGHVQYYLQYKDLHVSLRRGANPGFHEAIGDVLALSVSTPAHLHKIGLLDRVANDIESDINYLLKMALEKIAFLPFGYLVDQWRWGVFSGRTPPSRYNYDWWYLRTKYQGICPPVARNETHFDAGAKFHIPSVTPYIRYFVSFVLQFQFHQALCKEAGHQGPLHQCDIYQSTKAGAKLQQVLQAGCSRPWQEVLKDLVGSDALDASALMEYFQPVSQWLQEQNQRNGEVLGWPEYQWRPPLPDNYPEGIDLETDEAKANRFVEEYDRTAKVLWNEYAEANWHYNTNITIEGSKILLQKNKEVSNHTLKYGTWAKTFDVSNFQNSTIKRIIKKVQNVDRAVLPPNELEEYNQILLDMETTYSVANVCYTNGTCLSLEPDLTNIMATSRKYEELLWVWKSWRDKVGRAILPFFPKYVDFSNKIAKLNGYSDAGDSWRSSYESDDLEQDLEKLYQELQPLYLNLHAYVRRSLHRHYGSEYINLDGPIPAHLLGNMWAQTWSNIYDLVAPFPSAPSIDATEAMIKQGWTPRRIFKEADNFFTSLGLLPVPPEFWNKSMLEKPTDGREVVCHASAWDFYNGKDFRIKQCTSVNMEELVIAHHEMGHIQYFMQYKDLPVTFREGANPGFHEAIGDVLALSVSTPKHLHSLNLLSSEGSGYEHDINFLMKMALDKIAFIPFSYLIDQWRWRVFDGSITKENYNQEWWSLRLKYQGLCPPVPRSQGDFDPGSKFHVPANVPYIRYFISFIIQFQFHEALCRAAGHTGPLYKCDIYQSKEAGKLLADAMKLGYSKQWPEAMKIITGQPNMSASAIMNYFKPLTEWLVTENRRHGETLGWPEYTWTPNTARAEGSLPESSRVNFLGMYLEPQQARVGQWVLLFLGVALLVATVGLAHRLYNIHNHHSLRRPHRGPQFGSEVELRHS
Procedure, shortened: (§1)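 Male conscious normotensive Sprague-Dawley rats (275-390 g), given femoral arterial and venous catheters under methohexital sodium (75 mg/kg ip) anesthesia. Next day, pressor responses to three angiotensin-I challenges (300 ng/kg iv) recorded by direct arterial pressure. Compound then dosed orally, and AI challenge repeated at set times. Each post-dose response compared with the mean of the three baseline responses, giving % inhibition.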

[2] = biological target: T1, Angiotensin-converting enzyme (Rattus norvegicus); experiment: Compound was tested for plasma inhibition of Angiotensin I converting enzyme activity in the conscious rat. Expressed as Inhibition of AI pressor response at 6 hr at a dose of 12 mg/kg po; set-up: dose 12 mg/kg
Procedure, shortened: (§2)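 Male conscious normotensive Sprague-Dawley rats (275-390 g), prepared under methohexital sodium (75 mg/kg ip) with femoral arterial and venous catheters. The next day, pressor responses to three angiotensin-I challenges (300 ng/kg iv) were recorded. Compound was then given orally and angiotensin-I challenges were repeated at set times. Percent inhibition is relative to the mean of the three baseline responses.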

[3] = biological target: T1, Angiotensin-converting enzyme (Rattus norvegicus); experiment: Compound was tested for plasma inhibition of Angiotensin I converting enzyme activity in the conscious rat. Expressed as Inhibition of AI pressor response at 1 hr at a dose of 12 mg/kg po; set-up: dose 12 mg/kg; procedure, shortened: as §1
[4] = biological target: T1, Angiotensin-converting enzyme (Rattus norvegicus); experiment: Compound was tested for plasma inhibition of Angiotensin I converting enzyme activity in the conscious rat. Expressed as Inhibition of AI pressor response at 4 hr at a dose of 12 mg/kg po; set-up: dose 12 mg/kg; procedure, shortened: as §1
[5] = biological target: T1, Angiotensin-converting enzyme (Rattus norvegicus); experiment: Compound was tested for plasma inhibition of Angiotensin I converting enzyme activity in the conscious rat. Expressed as Inhibition of AI pressor response at 6 hr at a dose of 12.5 mg/kg po; set-up: dose 12.5 mg/kg; procedure, shortened: as §2
[6] = biological target: T1, Angiotensin-converting enzyme (Rattus norvegicus); experiment: Compound was tested for plasma inhibition of Angiotensin I converting enzyme activity in the conscious rat. Expressed as Inhibition of AI pressor response at 2 hr at a dose of 12.5 mg/kg po; set-up: dose 12.5 mg/kg; procedure, shortened: as §1
[7] = biological target: T1, Angiotensin-converting enzyme (Rattus norvegicus); experiment: Compound was tested for plasma inhibition of Angiotensin I converting enzyme activity in the conscious rat. Expressed as Inhibition of AI pressor response at 1 hr at a dose of 12.5 mg/kg po; set-up: dose 12.5 mg/kg; procedure, shortened: as §1
[8] = biological target: T1, Angiotensin-converting enzyme (Rattus norvegicus); experiment: Compound was tested for plasma inhibition of Angiotensin I converting enzyme activity in the conscious rat. Expressed as Inhibition of AI pressor response at 4 hr at a dose of 12.5 mg/kg po; set-up: dose 12.5 mg/kg; procedure, shortened: as §1
[9] = biological target: T1, Angiotensin-converting enzyme (Rattus norvegicus); experiment: Compound was tested for plasma inhibition of Angiotensin I converting enzyme activity in the conscious rat. Expressed as Inhibition of AI pressor response at 2 hr at a dose of 12.3 mg/kg po; set-up: dose 12.3 mg/kg; procedure, shortened: as §1
[10] = biological target: T1, Angiotensin-converting enzyme (Rattus norvegicus); experiment: Compound was tested for plasma inhibition of Angiotensin I converting enzyme activity in the conscious rat. Expressed as Inhibition of AI pressor response at 6 hr at a dose of 12.3 mg/kg po; set-up: dose 12.3 mg/kg; procedure, shortened: as §2
[11] = biological target: T1, Angiotensin-converting enzyme (Rattus norvegicus); experiment: Compound was tested for plasma inhibition of Angiotensin I converting enzyme activity in the conscious rat. Expressed as Inhibition of AI pressor response at 1 hr at a dose of 12.3 mg/kg po; set-up: dose 12.3 mg/kg; procedure, shortened: as §1
[12] = biological target: T1, Angiotensin-converting enzyme (Rattus norvegicus); experiment: Compound was tested for plasma inhibition of Angiotensin I converting enzyme activity in the conscious rat. Expressed as Inhibition of AI pressor response at 4 hr at a dose of 12.3 mg/kg po; set-up: dose 12.3 mg/kg; procedure, shortened: as §1
[13] = biological target: T1, Angiotensin-converting enzyme (Rattus norvegicus); experiment: Compound was tested for plasma inhibition of Angiotensin I converting enzymeb activity in the conscious rat. Expressed as Inhibition of AI pressor response at 4 hr at a dose of 12.8 mg/kg po; set-up: dose 12.8 mg/kg; procedure, shortened: as §2
[14] = biological target: T1, Angiotensin-converting enzyme (Rattus norvegicus); experiment: Compound was tested for plasma inhibition of Angiotensin I converting enzyme activity in the conscious rat. Expressed as Inhibition of AI pressor response at 2 hr at a dose of 12.8 mg/kg po; set-up: dose 12.8 mg/kg; procedure, shortened: as §1
[15] = biological target: T1, Angiotensin-converting enzyme (Rattus norvegicus); experiment: Compound was tested for plasma inhibition of Angiotensin I converting enzyme activity in the conscious rat. Expressed as Inhibition of AI pressor response at 6 hr at a dose of 12.8 mg/kg po; set-up: dose 12.8 mg/kg; procedure, shortened: as §2
[16] = biological target: T1, Angiotensin-converting enzyme (Rattus norvegicus); experiment: Compound was tested for plasma inhibition of Angiotensin I converting enzyme activity in the conscious rat. Expressed as Inhibition of AI pressor response at 1 hr at a dose of 12.8 mg/kg po; set-up: dose 12.8 mg/kg; procedure, shortened: as §1
[17] = biological target: T1, Angiotensin-converting enzyme (Rattus norvegicus); experiment: Compound was tested for plasma inhibition of Angiotensin I converting enzyme activity in the conscious rat. Expressed as Inhibition of AI pressor response at 1 hr at a dose of 13.4 mg/kg po; set-up: dose 13.4 mg/kg; procedure, shortened: as §1
[18] = biological target: T1, Angiotensin-converting enzyme (Rattus norvegicus); experiment: Compound was tested for plasma inhibition of Angiotensin I converting enzyme activity in the conscious rat. Expressed as Inhibition of AI pressor response at 4 hr at a dose of 13.4 mg/kg po; set-up: dose 13.4 mg/kg; procedure, shortened: as §2
[19] = biological target: T1, Angiotensin-converting enzyme (Rattus norvegicus); experiment: Compound was tested for plasma inhibition of Angiotensin I converting enzyme activity in the conscious rat. Expressed as Inhibition of AI pressor response at 2 hr at a dose of 13.4 mg/kg po; set-up: dose 13.4 mg/kg; procedure, shortened: as §1
[20] = biological target: T1, Angiotensin-converting enzyme (Rattus norvegicus); experiment: Compound was tested for plasma inhibition of Angiotensin I converting enzyme activity in the conscious rat. Expressed as Inhibition of AI pressor response at 6 hr at a dose of 13.4 mg/kg po; set-up: dose 13.4 mg/kg; procedure, shortened: as §2

inhibition [5]: 34%
inhibition [6]: 77%
inhibition [7]: 81%
inhibition [8]: 70%
SMILES: CCOC(=O)[C@H](Cc1ccc(O)cc1)NC(=O)C1(NC(=O)[C@H](SC(=O)COC)C(C)C)CCCC1

inhibition [9]: 80%
inhibition [10]: 68%
inhibition [11]: 90%
inhibition [12]: 72%
SMILES: CCCOc1ccc(C[C@H](NC(=O)C2(NC(=O)[C@H](SC(C)=O)C(C)C)CCCC2)C(=O)OCC)cc1

inhibition [17]: 73%
inhibition [18]: 63%
inhibition [19]: 75%
inhibition [20]: 46%
SMILES: CCOC(=O)[C@H](Cc1ccc(OC(=O)C(C)C)cc1)NC(=O)C1(NC(=O)[C@H](SC(C)=O)C(C)C)CCCC1

Continued, compound first:

SMILES: C=CCOC(=O)[C@H](Cc1ccc(O)cc1)NC(=O)C1(NC(=O)[C@H](SC(C)=O)C(C)C)CCCC1
inhibition [1]: 75%
inhibition [2]: 59%
inhibition [3]: 68%
inhibition [4]: 67%

SMILES: CCCCOC(=O)[C@H](Cc1ccc(O)cc1)NC(=O)C1(NC(=O)[C@H](SC(=O)CC)C(C)C)CCCC1
inhibition [13]: 56%
inhibition [14]: 71%
inhibition [15]: 39%
inhibition [16]: 47%
